Measurements: the RNAGym collection of RNA variant scans (doi:10.1126/science.aae0568)
This sample holds only a part of the variants without activity.

B1: tRNA (parent)
chain: GUUCCGUUGGCGUAAUGGUAACGCGUCUCCCUCCUAAGGAGAAGACUGCGGGUUCGAGUCCCGUACGGAACG

Variants of: B1
Assay: yeast fitness relative to wild type (ratio to wild type); higher = fitter; tRNA-Arg(CCU), competitive growth, 37 C, YPD
Summary of the method: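 A pool of Saccharomyces cerevisiae strains, each with a tRNA-Arg(CCU) gene variant at the native genomic locus, was competed in YPD at 37°C for 24 hours across six parallel replicates. The variants had been chemically synthesised at a 3% per-site mutation rate over 69 sites, and gene amplicons before and after competition were read by 100-nucleotide paired-end sequencing. Darwinian fitness relative to wild type rested on changes in genotype frequencies. Genotypes required ≥ 100 starting reads, and estimates < 0.5 were set to 0.5.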

For A20C U26G, which yeast fitness is on record?
Its yeast fitness is 0.572.

Which yeast fitness does the source give for A20U C33A C66A here?
Its yeast fitness is ≤ 0.5.

With A20C A37G C49G U53A C60U A69C as the variant, how does the yeast fitness read?
Its yeast fitness is 0.57.

For A21C A57U C66U, which yeast fitness is on record?
Its yeast fitness is ≤ 0.5.

For A20G A40C A42U A43C, which yeast fitness is on record?
Its yeast fitness is ≤ 0.5.

Which yeast fitness does the source give for A20U C29U A42G C49G C55A here?
Its yeast fitness is ≤ 0.5.

Which yeast fitness does the source give for A20U U35C A36G C55G here?
Its yeast fitness is 0.578.

Which yeast fitness does the source give for A20C G68A A70C here?
Its yeast fitness is 0.522.

For A20C A21U C30U C31A G63A, which yeast fitness is on record?
The yeast fitness was 0.628.

With A20U A70G as the variant, how does the yeast fitness read?
Its yeast fitness is 0.918.

With U19G G58C G67C as the variant, how does the yeast fitness read?
The yeast fitness was 0.61.

For A20G C24G G52C, which yeast fitness is on record?
The yeast fitness was ≤ 0.5.

With A20C A69U as the variant, how does the yeast fitness read?
The yeast fitness was 1.04.

For A20G G25A C62U A65C, which yeast fitness is on record?
The yeast fitness was 0.813.

For A20C U59C A69C, which yeast fitness is on record?
The yeast fitness was 0.705.

Which yeast fitness does the source give for A20C C61U here?
Its yeast fitness is 0.806.

Which yeast fitness does the source give for A20G C22G C27G C30U C31G G51C here?
The yeast fitness was ≤ 0.5.

With A20G C22U G50C G63C G67C as the variant, how does the yeast fitness read?
Its yeast fitness is ≤ 0.5.

Which yeast fitness does the source give for A20U C24U here?
The yeast fitness was 0.841.

With A20U C29A as the variant, how does the yeast fitness read?
Its yeast fitness is 0.797.

With A21C C34G G48C as the variant, how does the yeast fitness read?
Its yeast fitness is ≤ 0.5.

Which yeast fitness does the source give for A20G A36C C49G U54C here?
Its yeast fitness is ≤ 0.5.

For A20G A45U G63C, which yeast fitness is on record?
The yeast fitness was 0.539.

For A20C U32A C34G A57C C66U, which yeast fitness is on record?
The yeast fitness was ≤ 0.5.

With A20C U28A C62U G67A as the variant, how does the yeast fitness read?
Its yeast fitness is ≤ 0.5.

For A20U A21U C34G G63C, which yeast fitness is on record?
Its yeast fitness is ≤ 0.5.

For A20U A37G, which yeast fitness is on record?
The yeast fitness was 0.892.

For A20G A40C A42U A43C G48A A69C, which yeast fitness is on record?
The yeast fitness was ≤ 0.5.

For A20C C33A G41C C49G, which yeast fitness is on record?
Its yeast fitness is 0.519.

With A21C C27U C49U G58C C61A A65U A69U as the variant, how does the yeast fitness read?
The yeast fitness was ≤ 0.5.

Which yeast fitness does the source give for A20U G68A here?
Its yeast fitness is 0.843.

For A20U G68C, which yeast fitness is on record?
Its yeast fitness is 0.86.

For A20U C60U A69U, which yeast fitness is on record?
The yeast fitness was 0.672.

Which yeast fitness does the source give for A20G G38C C46U G63U here?
Its yeast fitness is ≤ 0.5.

With A20C G38A U53A as the variant, how does the yeast fitness read?
Its yeast fitness is ≤ 0.5.

For A20U A36G G68A, which yeast fitness is on record?
Its yeast fitness is 0.574.

With A20G C30U C46A G63U as the variant, how does the yeast fitness read?
The yeast fitness was ≤ 0.5.

Which yeast fitness does the source give for A20G C22G U54A here?
The yeast fitness was ≤ 0.5.

With A20U C33U as the variant, how does the yeast fitness read?
Its yeast fitness is 0.675.

For A20U C33A, which yeast fitness is on record?
Its yeast fitness is 0.653.

For A20G A40G G50C, which yeast fitness is on record?
The yeast fitness was 0.574.

For A20G G56A A57C, which yeast fitness is on record?
Its yeast fitness is 0.574.

With U19G U28G as the variant, how does the yeast fitness read?
The yeast fitness was 0.551.

Which yeast fitness does the source give for A20U C60G C61U here?
The yeast fitness was ≤ 0.5.

With A20C C24U C27G C49A U53C C62G as the variant, how does the yeast fitness read?
Its yeast fitness is ≤ 0.5.

With A21C C60G C62G A70C as the variant, how does the yeast fitness read?
Its yeast fitness is ≤ 0.5.

Which yeast fitness does the source give for A20G C24U here?
The yeast fitness was 0.9.

For A21C G23C G52C, which yeast fitness is on record?
Its yeast fitness is ≤ 0.5.

Which yeast fitness does the source give for A20U C29A C30A here?
The yeast fitness was ≤ 0.5.

Which yeast fitness does the source give for A20U G23A G63A A70U here?
The yeast fitness was ≤ 0.5.

With A20U C61U as the variant, how does the yeast fitness read?
The yeast fitness was 0.836.

For A20U A40G, which yeast fitness is on record?
Its yeast fitness is 0.903.

With A21C A36U A37G A42C U64A as the variant, how does the yeast fitness read?
Its yeast fitness is ≤ 0.5.

For A21C A65C G67U, which yeast fitness is on record?
Its yeast fitness is ≤ 0.5.

Which yeast fitness does the source give for A21C C30G A65G here?
Its yeast fitness is ≤ 0.5.

Which yeast fitness does the source give for A21C C29G here?
The yeast fitness was 0.622.

For A21C C34U A65G, which yeast fitness is on record?
The yeast fitness was 0.532.

For A21C A45G, which yeast fitness is on record?
Its yeast fitness is 0.918.

Which yeast fitness does the source give for A20U C30U A57G A65U here?
The yeast fitness was ≤ 0.5.

For A20C G25A C31G C33U C34U G41C C60A C66U, which yeast fitness is on record?
Its yeast fitness is ≤ 0.5.

With A20G C46U A70U as the variant, how does the yeast fitness read?
The yeast fitness was 0.878.

For A20C C46A, which yeast fitness is on record?
The yeast fitness was 1.04.

For A20G A65U G68C, which yeast fitness is on record?
The yeast fitness was 0.556.

For A20G G38C A45C G51A, which yeast fitness is on record?
Its yeast fitness is ≤ 0.5.

For A20C C27U A36G, which yeast fitness is on record?
The yeast fitness was 0.62.

For A21C A40C, which yeast fitness is on record?
The yeast fitness was 0.734.

With A21C G39A A65C as the variant, how does the yeast fitness read?
The yeast fitness was ≤ 0.5.

With A20C A42G as the variant, how does the yeast fitness read?
Its yeast fitness is 0.842.

Which yeast fitness does the source give for A21C C27A here?
The yeast fitness was 0.545.

Which yeast fitness does the source give for A20G C24U G56A C66G here?
Its yeast fitness is ≤ 0.5.

Which yeast fitness does the source give for A20U A21C G67A here?
The yeast fitness was ≤ 0.5.

For A20G C27A A40G A45C, which yeast fitness is on record?
The yeast fitness was ≤ 0.5.

With A20C C60U A69U as the variant, how does the yeast fitness read?
The yeast fitness was 0.617.

With A20C C29G G51A as the variant, how does the yeast fitness read?
Its yeast fitness is 0.646.

For A20U C22G G23A A43U G50A, which yeast fitness is on record?
The yeast fitness was ≤ 0.5.

For A20U U26A, which yeast fitness is on record?
Its yeast fitness is 0.754.

With A20U C30U U35G A36U as the variant, how does the yeast fitness read?
Its yeast fitness is ≤ 0.5.

Which yeast fitness does the source give for A20U C46A here?
The yeast fitness was 0.858.

For A20G G25A C31G C62A, which yeast fitness is on record?
The yeast fitness was ≤ 0.5.

With U19G U64C as the variant, how does the yeast fitness read?
The yeast fitness was 0.841.

With A20U C24A G51C as the variant, how does the yeast fitness read?
The yeast fitness was ≤ 0.5.

Which yeast fitness does the source give for A21C C34U A36U G38C C49U here?
Its yeast fitness is ≤ 0.5.

For A20G C34U A40U A42U, which yeast fitness is on record?
Its yeast fitness is ≤ 0.5.
